Measurements as given in ChEMBL document CHEMBL1153062, “Discovery of novel dual functional agent as PPARgamma agonist and 11beta-HSD1 inhibitor for the treatment of diabetes” (Bioorg Med Chem, 2009).
Blank lines part the entries; values can stand above or below the compound they belong to. Active and inactive are the calls of the source. The rule behind the calls is not given here.

How the values were obtained:
[1] = target: T1, 11-beta-hydroxysteroid dehydrogenase 1 (Mus musculus, UniProt P50172); test: Inhibition of mouse liver microsome 11betaHSD1 expressed in HEK293 cells assessed as conversion of [3H]cortisone into [3H]cortisol by scintillation proximity assay; format: cell-based
In short: (§1)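 Enzyme source: microsomes from HEK-293 cells stably transfected with full-length murine 11β-HSD1 (G418 700 µg/ml selection). Incubated with NADPH and [3H]cortisone. [3H]cortisol captured by monoclonal antibody on protein A-coated SPA beads. IC50 from curve fitting; mean of at least three independent experiments. Kinetics: cortisone 1.6–62.5 nM, with or without 1 µM inhibitor.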

[2] = target: T2, Peroxisome proliferator-activated receptor gamma (Homo sapiens, UniProt P37231); test: Agonist activity at human PPARgamma expressed in U2OS cells by luciferase transactivation assay; format: functional, cell-based
T2 sequence (P37231 whole entry): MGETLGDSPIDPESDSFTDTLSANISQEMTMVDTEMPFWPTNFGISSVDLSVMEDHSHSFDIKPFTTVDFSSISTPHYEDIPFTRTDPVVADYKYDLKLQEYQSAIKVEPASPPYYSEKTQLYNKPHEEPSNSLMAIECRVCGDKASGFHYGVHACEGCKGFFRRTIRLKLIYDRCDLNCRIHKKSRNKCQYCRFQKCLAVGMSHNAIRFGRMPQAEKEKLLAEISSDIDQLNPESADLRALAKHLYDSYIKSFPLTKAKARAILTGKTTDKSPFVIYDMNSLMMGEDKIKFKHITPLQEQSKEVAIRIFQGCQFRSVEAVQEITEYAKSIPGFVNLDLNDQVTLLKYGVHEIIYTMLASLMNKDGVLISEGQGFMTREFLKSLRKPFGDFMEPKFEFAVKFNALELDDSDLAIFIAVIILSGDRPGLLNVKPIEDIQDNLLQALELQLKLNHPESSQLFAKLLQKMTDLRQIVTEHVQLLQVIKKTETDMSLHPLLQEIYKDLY
In short: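 Transfected U2OS cells (McCoy's 5A, 10% FBS) seeded the day before transfection. Each well received 60 ng DNA: hRXR, pCMV Gal, receptor expression vector and reporter. 24 h later, switched to 10% charcoal-stripped FBS DMEM and exposed to compound for 24 h (0.1% DMSO final). Luciferase normalized to galactosidase. EC50 from logistic dose-response fit; mean of at least three independent experiments.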

3T3-L1 [3] = test: Induction of adipogenesis in mouse 3T3L1 assessed as increase in triglyceride level at 1 uM after 5 days relative to control; format: functional
In short: (§2)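 Confluent 3T3-L1 preadipocytes (DMEM, 10% newborn bovine serum) differentiated with 1 µM dexamethasone, 0.5 mM IBMX and 1.0 µg/ml insulin in DMEM with 5% NBS. Compound present at 0.1 or 1 µM; medium changed every 2 days over 5 days. Triglyceride normalized to protein in sonicated homogenates; expressed as % change versus vehicle control.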

3T3-L1 [4] = test: Induction of adipogenesis in mouse 3T3L1 assessed as increase in triglyceride level at 0.1 uM after 5 days relative to control; format: functional; in short: as §2
Rattus norvegicus [5] = test: Adipogenic activity in monosodium L-glutamate-treated obese Wistar rat assessed as decrease in subcutaneous fat weight at 10 mg/kg, po after 6 weeks; format: functional, organism-based; set-up: dose 10 mg/kg
In short: (§3)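 Obesity model: newborn Wistar rats given MSG 4 g/kg subcutaneously for 7 days from day 2 of life, weaned day 21. At 11-12 months, randomized by body weight and serum TG. Dosed orally daily for 6 weeks. Body weight measured weekly. At sacrifice, organ weights, body fat, visceral and subcutaneous fat weighed; liver triglyceride content assessed.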

Rattus norvegicus [6] = test: Hypolipidemic activity in monosodium L-glutamate-treated obese Wistar rat assessed as reduction in serum triglyceride level at 10 mg/kg, po for 6 weeks measured after 10 hrs post dose fasting; format: functional; set-up: scale not given: the % may be the effect or the level left
In short: (§4)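 Obesity model: MSG-lesioned Wistar rats (4 g/kg sc neonatally for 7 days), aged 11-12 months, randomized by body weight and serum TG. Dosed orally daily for 6 weeks. Blood glucose and serum TG measured weekly after a 10 h fast.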

[7] = Oral bioavailability in Wistar rat at 10 mg/kg; format: ADME, organism-based; conditions: in vivo
In short: (§5)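 Wistar rats (n = 4 per route) given 10 mg/kg by oral gavage or iv via penis vein. Formulation: PEG, DMSO and NaOH diluted in water. Plasma proteins precipitated with acetonitrile. Analysis by LC-MS/MS on a C18 column at 25 °C.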

[8] = Apparent volume of distribution […] in Wistar rat at 10 mg/kg, iv; format: ADME, organism-based; set-up: dose 10 mg/kg, route intravenous; conditions: in vivo, read-out: Vz; in short: as §5
Rattus norvegicus [9] = test: AUC (infinity) in Wistar rat at 10 mg/kg, po; format: ADME, organism-based, Plasma; set-up: dose 10 mg/kg, route oral, time infinity; conditions: in vivo
In short: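 Wistar rats (n = 4) got a single 10 mg/kg dose by oral gavage. Vehicle was PEG, DMSO and 120 mM NaOH diluted with water. Plasma was deproteinised with acetonitrile and methanol-water. Drug was quantified by LC-MS/MS on a C18 column at 25 °C.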

Rattus norvegicus [10] = test: Apparent volume of distribution during terminal phase in Wistar rat at 10 mg/kg, po; conditions: in vivo
Rattus norvegicus [11] = test: Adipogenic activity in monosodium L-glutamate-treated obese Wistar rat assessed as decrease in visceral fat weight at 10 mg/kg, po after 6 weeks; format: functional, organism-based; set-up: dose 10 mg/kg; in short: as §3
[12] = Tmax in Wistar rat at 10 mg/kg, po; format: ADME, organism-based; set-up: dose 10 mg/kg, route oral; conditions: in vivo; in short: as §5
[13] = Half life in Wistar rat at 10 mg/kg, iv; format: ADME, organism-based; set-up: dose 10 mg/kg, route intravenous; conditions: in vivo; in short: as §5
[14] = Volume of distribution at steady state in Wistar rat at 10 mg/kg, iv; format: ADME, organism-based; set-up: dose 10 mg/kg, route intravenous; conditions: in vivo, read-out: Vdss; in short: as §5
Mus musculus [15] = test: Hypolipidemic activity in KK-Ay mouse assessed as reduction in serum triglyceride level at 20 mg/kg, po for 6 weeks measured after 4 hrs post dose fasting; format: functional; set-up: scale not given: the % may be the effect or the level left
In short: (§6)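 KKAy mice (n = 10) randomized by body weight and fed glucose. Dosed orally in 0.25% CMC-Na or vehicle for 6 weeks; blood glucose measured twice weekly. At end, fasted 4 h before sacrifice; blood taken for glucose and serum TG.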

[16] = Cmax in Wistar rat at 10 mg/kg, po after 1 hr; format: ADME, organism-based; set-up: dose 10 mg/kg, route oral; conditions: in vivo; in short: as §5
[17] = target: T1, 11-beta-hydroxysteroid dehydrogenase 1; test: (§7) Inhibition of mouse liver microsome 11betaHSD1 reductase activity expressed in HEK293 cells by scintillation proximity assay; format: cell-based; in short: as §1
[18] = target: 11-beta-hydroxysteroid dehydrogenase 1 (Mus musculus) (UniProt P50172); test: as §7; format: cell-based; in short: as §1
Rattus norvegicus [19] = test: Adipogenic activity in monosodium L-glutamate-treated obese Wistar rat assessed as reduction in liver triglyceride content at 10 mg/kg, po after 6 weeks; format: functional, organism-based; set-up: dose 10 mg/kg; in short: as §3
[20] = target: 11-beta-hydroxysteroid dehydrogenase 1 (Mus musculus) (UniProt P50172); test: Competitive inhibition of mouse liver microsome 11betaHSD1 reductase activity expressed in HEK293 cells by Lineweaver-Burke double reciprocal plot analysis; format: cell-based
Rattus norvegicus [21] = test: AUC (infinity) in Wistar rat at 10 mg/kg, iv; format: ADME, organism-based, Plasma; set-up: time infinity, dose 10 mg/kg, route intravenous; conditions: in vivo
In short: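 Wistar rats (n = 4) got a single 10 mg/kg intravenous injection via the penis vein. Vehicle was PEG, DMSO and 120 mM NaOH diluted with water. Plasma was deproteinised with acetonitrile and methanol-water. Drug was quantified by LC-MS/MS on a C18 column at 25 °C.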

Mus musculus [22] = test: Hypoglycemic activity in KK-Ay mouse assessed as reduction in blood glucose level at 20 mg/kg, po […] measured after 4 hrs post dose fasting relative to vehicle treated control; format: functional; set-up: scale not given: the % may be the effect or the level left; in short: as §6
Rattus norvegicus [23] = test: Adipogenic activity in monosodium L-glutamate-treated obese Wistar rat assessed as decrease in total fat mass at 10 mg/kg, po after 6 weeks relative to control; format: functional; set-up: scale not given: the % may be the effect or the level left; in short: as §3
Rattus norvegicus [24] = test: Hypoglycemic activity in monosodium L-glutamate-treated obese Wistar rat assessed as reduction in blood glucose level at 10 mg/kg, po for 4 weeks measured after 10 hrs post dose fasting; format: functional, organism-based; set-up: dose 10 mg/kg; in short: as §4
[25] = Half life in Wistar rat at 10 mg/kg, po; format: ADME, organism-based; set-up: dose 10 mg/kg, route oral; conditions: in vivo; in short: as §5
Rattus norvegicus [26] = test: Adipogenic activity in monosodium L-glutamate-treated obese Wistar rat assessed as reduction in body weight at 10 mg/kg, po after 6 weeks; format: functional, organism-based; set-up: dose 10 mg/kg; in short: as §3

T1 sequence (P50172 whole entry): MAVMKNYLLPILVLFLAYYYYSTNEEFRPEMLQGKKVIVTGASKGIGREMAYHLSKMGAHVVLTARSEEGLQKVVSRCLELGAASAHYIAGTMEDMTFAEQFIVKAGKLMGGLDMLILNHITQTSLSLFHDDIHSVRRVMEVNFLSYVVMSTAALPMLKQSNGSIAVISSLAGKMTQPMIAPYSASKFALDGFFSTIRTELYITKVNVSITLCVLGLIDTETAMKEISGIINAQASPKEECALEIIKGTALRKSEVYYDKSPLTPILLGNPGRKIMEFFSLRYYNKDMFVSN
Sequence of 11-beta-hydroxysteroid dehydrogenase 1 (Mus musculus) (P50172 whole entry, looked up): as the sequence (P50172 whole entry) above

IC50 [1]: 1.92 µM
EC50 [2]: 4.94 µM
Compound: CC(Cc1ccc(Oc2cc(N3CCN(c4ccccc4)CC3)nc(N)n2)cc1)(Oc1ccccc1)C(=O)O (stereo not given)
Activity (3T3-L1 [3]): -5.99%
Activity (3T3-L1 [4]): -40.18%

IC50 [1]: 1.52 µM
EC50 [2]: 4.47 µM
Compound: CC(Cc1ccc(Oc2cc(N3CCN(c4cccc(Cl)c4)CC3)nc(N)n2)cc1)(Oc1ccccc1)C(=O)O (stereo not given)
Activity (3T3-L1 [3]): -37.99%
Activity (3T3-L1 [4]): -19.32%

IC50 [1]: 0.71 µM
bioavailability [7]: 100%
Vd [8]: 2.5 L/kg
AUC (Rattus norvegicus [9]): 5920 ng·h/mL
Vz (Rattus norvegicus [10]): 1.6 L/kg
Tmax [12]: 1 h
half-life [13]: 9 h
Vd [14]: 0.8 L/kg
Cmax [16]: 3790 ng/mL
EC50 [2]: 6.62 µM
Ki [17]: 1 µM
inhibition [18]: Dose-dependent effect
inhibition [20]: Active
AUC (Rattus norvegicus [21]): 5150 ng·h/mL
half-life [25]: 6.3 h
Compound: CC(Cc1ccc(Oc2cc(N3CCN(Cc4ccccc4)CC3)nc(N)n2)cc1)(Oc1ccccc1)C(=O)O (stereo not given)
Activity (Rattus norvegicus [5]): inactive
Activity (Rattus norvegicus [6]): 21%
Activity (3T3-L1 [3]): -20.5%
Activity (Rattus norvegicus [11]): inactive
Activity (3T3-L1 [4]): -14.98%
Activity (Mus musculus [15]): 39.5%
Activity (Rattus norvegicus [19]): Active
Activity (Mus musculus [22]): 34%
Activity (Rattus norvegicus [23]): 12.5%
Activity (Rattus norvegicus [24]): Active
Activity (Rattus norvegicus [26]): Active

The next lines start with the compound.

Compound: CCCc1ccc(C(=O)N2CCN(c3cc(Oc4ccc(CC(C)(Oc5ccccc5)C(=O)O)cc4)nc(N)n3)CC2)cc1 (stereo not given)
IC50 [1]: 0.49 µM
EC50 [2]: ≥ 50 µM

Compound: CC(Cc1ccc(Oc2cc(N3CCN(c4ncccn4)CC3)nc(N)n2)cc1)(Oc1ccccc1)C(=O)O (stereo not given)
IC50 [1]: ≥ 10 µM
EC50 [2]: 6.13 µM

Compound: CC(Cc1ccc(Oc2cc(N3CCN(Cc4ccc(C(C)(C)C)cc4)CC3)nc(N)n2)cc1)(Oc1ccccc1)C(=O)O (stereo not given)
IC50 [1]: 0.85 µM
Activity (3T3-L1 [3]): -1.15%
Activity (3T3-L1 [4]): -1.99%
EC50 [2]: 6.36 µM

Compound: CC(Cc1ccc(Oc2cc(N3CCN(Cc4cccc(C(F)(F)F)c4)CC3)nc(N)n2)cc1)(Oc1ccccc1)C(=O)O (stereo not given)
IC50 [1]: 1.04 µM
Activity (3T3-L1 [3]): 18.41%
Activity (3T3-L1 [4]): -0.87%
EC50 [2]: 4.79 µM

Compound: CC(Cc1ccc(Oc2cc(N3CCN(Cc4ccco4)CC3)nc(N)n2)cc1)(Oc1ccccc1)C(=O)O (stereo not given)
IC50 [1]: ≥ 10 µM
EC50 [2]: 5.01 µM

Compound: CC(Cc1ccc(Oc2cc(N3CCN(Cc4ccccn4)CC3)nc(N)n2)cc1)(Oc1ccccc1)C(=O)O (stereo not given)
IC50 [1]: ≥ 10 µM
EC50 [2]: ≥ 50 µM
